Values after ≈ are worked out from the molar mass of the structure shown. Active and inactive are the calls of the source. The rule behind the calls is not given here.
Experiments:
[1] = test system: Mycobacterium tuberculosis; assay: Antimycobacterial activity against MDR clinical isolate Mycobacterium tuberculosis 8666/2010 assessed as inhibition of mycobacterial growth measured after 14 to 21 days of incubation by Sulas semisynthetic medium based assay; assay type: functional; details: time 14-21 day
How it was run: (§1)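 Clinical MDR/XDR M. tuberculosis isolates were tested by the Sula's semisynthetic medium micromethod. Compounds in DMSO at 1000 to 0.5 μmol/L, in twofold-type steps. Incubation at 37 °C, read at 14 and 21 days. MIC99 is the lowest concentration inhibiting >99% of growth. Drug resistance or susceptibility of each isolate is to amikacin, clofazimine, gentamicin, ofloxacin, streptomycin and the others listed.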

[2] = test system: Staphylococcus epidermidis; assay: Antibacterial activity against Staphylococcus epidermidis C1936 assessed as inhibition of bacterial growth incubated for 24 to 48 hrs by microdilution broth method; assay type: functional, organism-based; details: time 24-48 hrs
How it was run: (§2)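 Clinical isolates kept at –70 °C and subcultured twice on Mueller-Hinton agar, using the second subculture. Broth microdilution in Mueller-Hinton broth at pH 7.4 with two-fold serial compound dilutions and DMSO ≤1% final. Inoculum was 10 μL of a 1.5 × 10⁸ CFU/mL suspension. Incubated at 36 °C ± 1 °C and read at 24 h and 48 h. MIC taken as 95% growth inhibition.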

[3] = test system: Mycobacterium tuberculosis; assay: Antimycobacterial activity against XDR clinical isolate Mycobacterium tuberculosis 9449/2007 assessed as inhibition of mycobacterial growth measured after 14 to 21 days of incubation by Sulas semisynthetic medium based assay; assay type: functional; details: time 14-21 day; how it was run: as §1
Pseudomonas aeruginosa [4] = assay: Antibacterial activity against multidrug-resistant Pseudomonas aeruginosa A1245 assessed as inhibition of bacterial growth incubated for 24 to 48 hrs by microdilution broth method; assay type: functional, organism-based; details: time 24-48 hrs
How it was run: (§3)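 Clinical isolates, stored at −70 °C, were passaged twice on Mueller-Hinton agar. Broth microdilution in Mueller-Hinton broth, pH 7.4, with twofold serial dilutions. DMSO was at most 1% final. Inoculum 1.5 × 10⁸ CFU/mL suspension. MIC is 95% growth inhibition, read after 24 and 48 h at 36 °C.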

Enterococcus faecium [5] = assay: Antibacterial activity against vancomycin-resistant Enterococcus faecium assessed as inhibition of bacterial growth incubated for 24 to 48 hrs by microdilution broth method; assay type: functional, organism-based; details: time 24-48 hrs; how it was run: as §3
[6] = test system: Mycobacterium tuberculosis; assay: Antimycobacterial activity against XDR clinical isolate Mycobacterium tuberculosis PRAHA 1 assessed as inhibition of mycobacterial growth measured after 14 to 21 days of incubation by Sulas semisynthetic medium based assay; assay type: functional; details: time 14-21 day; how it was run: as §1
[7] = test system: Mycobacterium tuberculosis; assay: Antimycobacterial activity against XDR clinical isolate Mycobacterium tuberculosis 7357/1998 assessed as inhibition of mycobacterial growth measured after 14 to 21 days of incubation by Sulas semisynthetic medium based assay; assay type: functional; details: time 14-21 day; how it was run: as §1
[8] = Selectivity index, ratio of IC50 for cytotoxicity against human HepG2 cells by MTT assay to MIC99 for antitubercular activity against Mycobacterium tuberculosis CNCTC My 331/88 (H37Rv) assessed as inhibition of bacterial growth measured after 14 days of incubation; assay type: functional; details: time 14 day
How it was run: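 HepG2 cells, 15 × 10³/well, were attached overnight and exposed 24 h to serial dilutions (DMSO ≤1%). Read by MTT at 0.5 mg/mL for 1 h and 570 nm. IC50 from 4-parameter regression, three independent experiments in triplicate. SI is HepG2 IC50 divided by H37Rv MIC99.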

Mycobacterium kansasii = assay: Antitubercular activity against Mycobacterium kansasii CNCTC My 235/80 assessed as inhibition of bacterial growth measured after 7 days of incubation by Sulas semisynthetic medium based assay; assay type: functional; details: CNCTC My 235/80, 168 h, time 7 day
How it was run: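 Micromethod in Sula's semisynthetic medium. MIC is the lowest concentration inhibiting >99% of the mycobacterial population. Isoniazid was the standard.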

Klebsiella pneumoniae [9] = assay: Antibacterial activity against ESBL positive Klebsiella pneumoniae C1914 assessed as inhibition of bacterial growth incubated for 24 to 48 hrs by microdilution broth method; assay type: functional, organism-based; details: time 24-48 hrs; how it was run: as §2
[10] = test system: Mycobacterium tuberculosis; assay: Antimycobacterial activity against MDR clinical isolate Mycobacterium tuberculosis 234/2005 assessed as inhibition of mycobacterial growth measured after 14 to 21 days of incubation by Sulas semisynthetic medium based assay; assay type: functional; details: time 14-21 day; how it was run: as §1
Staphylococcus aureus [11] = assay: Antibacterial activity against Staphylococcus aureus C1947 assessed as inhibition of bacterial growth incubated for 24 to 48 hrs by microdilution broth method; assay type: functional, organism-based; details: time 24-48 hrs; how it was run: as §2
Escherichia coli [12] = assay: Antibacterial activity against Escherichia coli A1235 assessed as inhibition of bacterial growth incubated for 24 to 48 hrs by microdilution broth method; assay type: functional, organism-based; details: time 24-48 hrs; how it was run: as §2
[13] = test system: Mycobacterium tuberculosis; assay: Antimycobacterial activity against MDR clinical isolate Mycobacterium tuberculosis PRAHA 1 assessed as inhibition of mycobacterial growth measured after 14 to 21 days of incubation by Sulas semisynthetic medium based assay; assay type: functional; details: time 14-21 day; how it was run: as §1
[14] = test system: Mycobacterium tuberculosis; assay: Antimycobacterial activity against MDR clinical isolate Mycobacterium tuberculosis 7357/1998 assessed as inhibition of mycobacterial growth measured after 14 to 21 days of incubation by Sulas semisynthetic medium based assay; assay type: functional; details: time 14-21 day; how it was run: as §1
[15] = test system: Mycobacterium tuberculosis; assay: Antimycobacterial activity against XDR clinical isolate Mycobacterium tuberculosis 8666/2010 assessed as inhibition of mycobacterial growth measured after 14 to 21 days of incubation by Sulas semisynthetic medium based assay; assay type: functional; details: time 14-21 day; how it was run: as §1
[16] = Stability in human plasma assessed as compound remaining at 1 uM incubated for 15 to 120 mins by LC-MS analysis; assay type: ADME, cell-free; details: time 15-120 min, read-out: Stability
How it was run: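 Stopped with acetonitrile containing internal standard and centrifuged at 12,000 rpm for 5 min at 4 °C. Supernatant analysed by LC-MS in positive mode. % remaining taken from compound/IS peak-area ratios at 120 versus 0 min.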

[17] = Aqueous solubility of compound incubated for 20 mins by UV-Visible spectrophotometric analysis; assay type: physicochemical; details: buffer
How it was run: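 Solubility in ultrapure water containing 5% DMSO. Absorbance taken at each compound's λmax and compared with a six-point calibration made by serial dilution of a 50 μM standard, fitted by linear regression. Over-saturated solutions were sonicated at 37 °C for 10 min and centrifuged at 8000 RPM for 10 min. Supernatant absorbance was read, after dilution with 5% DMSO/water if above the calibration range.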

[18] = Intrinsic clearance in human liver microsomes at 3 uM incubated for 5 to 45 min in presence of NADPH by LC-MS analysis; assay type: ADME, Microsome; details: time 5-45 min, read-out: CLH
Escherichia coli [19] = assay: Antibacterial activity against Escherichia coli A1235 assessed as inhibition of bacterial growth at 125 uM incubated for 24 to 48 hrs by microdilution broth method; assay type: functional, organism-based; details: time 24-48 hrs
Staphylococcus aureus [20] = assay: Antibacterial activity against methicilin-resistant Staphylococcus aureus C1923 assessed as inhibition of bacterial growth at 125 uM incubated for 24 to 48 hrs by microdilution broth method; assay type: functional, organism-based; details: time 24-48 hrs
Enterococcus faecium [21] = assay: Antibacterial activity against vancomycin-resistant Enterococcus faecium assessed as inhibition of bacterial growth at 125 uM incubated for 24 to 48 hrs by microdilution broth method; assay type: functional, organism-based; details: time 24-48 hrs
Pseudomonas aeruginosa [22] = assay: Antibacterial activity against multidrug-resistant Pseudomonas aeruginosa A1245 assessed as inhibition of bacterial growth at 125 uM incubated for 24 to 48 hrs by microdilution broth method; assay type: functional, organism-based; details: time 24-48 hrs
Staphylococcus aureus [23] = assay: Antibacterial activity against Staphylococcus aureus C1947 assessed as inhibition of bacterial growth at 125 uM incubated for 24 to 48 hrs by microdilution broth method; assay type: functional, organism-based; details: time 24-48 hrs
Klebsiella pneumoniae [24] = assay: Antibacterial activity against ESBL positive Klebsiella pneumoniae C1914 assessed as inhibition of bacterial growth at 125 uM incubated for 24 to 48 hrs by microdilution broth method; assay type: functional, organism-based; details: time 24-48 hrs

SMILES | MIC99 [1] | Activity [2] | MIC99 [3] | Activity (Pseudomonas aeruginosa [4]) | Activity (Enterococcus faecium [5]) | MIC99 [6] | MIC99 [7] | Selectivity Index [8] | MIC99 (Mycobacterium kansasii) | Activity (Klebsiella pneumoniae [9]) | MIC99 [10] | Activity (Staphylococcus aureus [11]) | Activity (Escherichia coli [12]) | MIC99 [13] | MIC99 [14] | MIC99 [15] | remaining at 1 µM [16] | solubility at 20 min [17] | microsomal CLint at 3 µM [18] | further results
COc1nc(N2CCOCC2)nc2ncn(Cc3ccc4ccccc4c3)c12 | 8 µM (≈ 3 µg/mL) | inactive | 16 µM (≈ 6.01 µg/mL) | inactive | inactive | 16 µM (≈ 6.01 µg/mL) | 16 µM (≈ 6.01 µg/mL) | 32 | 16 µM (≈ 6.01 µg/mL) | inactive | 16 µM (≈ 6.01 µg/mL) | inactive | inactive | 16 µM (≈ 6.01 µg/mL) | 16 µM (≈ 6.01 µg/mL) | 8 µM (≈ 3 µg/mL) | – | – | – | –
O=c1[nH]c(N2CCCCC2)nc2ncn(Cc3ccc4ccccc4c3)c12 | 8 µM (≈ 2.88 µg/mL) | inactive | 16 µM (≈ 5.75 µg/mL) | inactive | inactive | 16 µM (≈ 5.75 µg/mL) | 16 µM (≈ 5.75 µg/mL) | 43.6 | > 500 µM | inactive | 16 µM (≈ 5.75 µg/mL) | inactive | inactive | 16 µM (≈ 5.75 µg/mL) | 16 µM (≈ 5.75 µg/mL) | 8 µM (≈ 2.88 µg/mL) | 96.7% | 8.4 µM (≈ 3.02 µg/mL) | 77.9 µL/min/mg | –
c1ccc(CNc2nc(N3CCOCC3)nc3ncn(Cc4ccc5ccccc5c4)c23)cc1 | 4 µM (≈ 1.8 µg/mL) | inactive | 4 µM (≈ 1.8 µg/mL) | inactive | inactive | 4 µM (≈ 1.8 µg/mL) | 4 µM (≈ 1.8 µg/mL) | 16.9 | 4 µM (≈ 1.8 µg/mL) | inactive | 2 µM (≈ 0.901 µg/mL) | inactive | inactive | 4 µM (≈ 1.8 µg/mL) | 2 µM (≈ 0.901 µg/mL) | 4 µM (≈ 1.8 µg/mL) | 99.2% | 58.9 µM (≈ 26.5 µg/mL) | 72.1 µL/min/mg | –
CCNc1nc(N2CCOCC2)nc2ncn(Cc3ccc4ccccc4c3)c12 | 2 µM (≈ 0.777 µg/mL) | inactive | 4 µM (≈ 1.55 µg/mL) | inactive | inactive | – | – | 63.88 | 4 µM (≈ 1.55 µg/mL) | inactive | – | inactive | inactive | – | – | 2 µM (≈ 0.777 µg/mL) | 95.5% | 150 µM (≈ 58.4 µg/mL) | 27 µL/min/mg | Activity (Escherichia coli [19]): inactive; Activity (Staphylococcus aureus [20]): inactive; Activity (Enterococcus faecium [21]): inactive; Activity (Pseudomonas aeruginosa [22]): inactive; Activity (Staphylococcus aureus [23]): inactive; Activity (Klebsiella pneumoniae [24]): inactive
O=c1[nH]c(N2CCSCC2)nc2ncn(Cc3ccc4ccccc4c3)c12 | 8 µM (≈ 3.02 µg/mL) | inactive | 16 µM (≈ 6.04 µg/mL) | inactive | inactive | 16 µM (≈ 6.04 µg/mL) | 16 µM (≈ 6.04 µg/mL) | 16 | 32 µM (≈ 12.1 µg/mL) | inactive | 16 µM (≈ 6.04 µg/mL) | inactive | inactive | 16 µM (≈ 6.04 µg/mL) | 16 µM (≈ 6.04 µg/mL) | 8 µM (≈ 3.02 µg/mL) | 98.2% | 9.3 µM (≈ 3.51 µg/mL) | 127 µL/min/mg | –

— ChEMBL document CHEMBL5620421, “2,6-Disubstituted 7-(naphthalen-2-ylmethyl)-7H-purines as a new class of potent antitubercular agents inhibiting DprE1” (Eur J Med Chem, 2023)
